Measured values as given in PMC3210410 (Bioorganic & medicinal chemistry letters, 2011).
Where two headings read alike, the source gives them in different places. One block for each compound: values may come before it.

Key:
Format in all cases: biochemical
[1] = target: T1, MMP-13 (Homo sapiens, UniProt P45452); assay: FRET triple-helical peptide; settings: for MMP-13 % Inhibition: 40 μM compound, fTHP-15 substrate, triplicate
Method in brief: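 Triple-helical fTHP-15 FRET substrate, whose conformation engages protease secondary binding sites (exosites), cleaved by MMP-13 with each test compound at 40 μM. Activity is reported as percent inhibition from triplicate assays.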

[2] = target: T1, MMP-13; assay: Dual inhibition kinetic assays; settings: compound 4 with either compound 1 or 3
[3] = target: ADAM17/TACE (Homo sapiens, UniProt P78536); assay: TACE inhibition; settings: data not shown
Chain of ADAM17/TACE (P78536 215-824): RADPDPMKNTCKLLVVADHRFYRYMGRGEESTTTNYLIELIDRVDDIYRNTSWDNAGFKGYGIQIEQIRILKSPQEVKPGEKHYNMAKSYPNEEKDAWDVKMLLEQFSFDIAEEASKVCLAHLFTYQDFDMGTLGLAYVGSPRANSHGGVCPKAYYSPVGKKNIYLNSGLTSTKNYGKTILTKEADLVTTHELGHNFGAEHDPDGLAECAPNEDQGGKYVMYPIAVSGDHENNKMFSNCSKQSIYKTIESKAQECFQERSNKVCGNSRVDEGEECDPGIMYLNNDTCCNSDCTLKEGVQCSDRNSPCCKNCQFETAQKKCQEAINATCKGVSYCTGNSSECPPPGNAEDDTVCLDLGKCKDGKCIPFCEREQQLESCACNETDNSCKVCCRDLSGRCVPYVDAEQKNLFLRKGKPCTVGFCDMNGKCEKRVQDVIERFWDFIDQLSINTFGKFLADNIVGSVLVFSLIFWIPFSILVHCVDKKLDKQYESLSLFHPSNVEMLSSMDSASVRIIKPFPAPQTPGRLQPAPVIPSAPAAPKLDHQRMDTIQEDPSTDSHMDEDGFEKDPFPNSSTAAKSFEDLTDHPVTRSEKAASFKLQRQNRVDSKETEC

[4] = target: T1, MMP-13; assay: RP-HPLC-based secondary screen for artifactual inhibition; settings: data not shown
Method in brief: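 Checks for fluorescence artifacts in the FRET assay. […] fTHP-15 substrate is analysed by RP-HPLC before and after adding test compound, so fluorescence interference can be separated from true inhibition of MMP-13.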

[5] = target: T1, MMP-13; assay: Single inhibitor kinetic assays with MMP-13 and fTHP-15; settings: for mode of inhibition of MMP-13-mediated hydrolysis of the fTHP: Lineweaver-Burk plot, lines crossing on X axis

Compound: O=c1[nH]c(SCc2ccc(Cl)cc2)nc(O)c1Cc1ccccc1 [Compound 18]
MMP-13 % Inhibition ([1]; SD <10% (Table 1)): inactive

Compound: COC(=O)c1ccc(CSc2nc3c(c(=O)[nH]2)CCC3)cc1 [Compound 24, methyl 4-[(4-oxo-1,5,6,7-tetrahydrocyclopenta[d]pyrimidin-2-yl)sulfanylmethyl] benzoate]
inhibition at 40 µM ([1]; read-out: MMP-13 % Inhibition): 62.5%
inhibition of TACE [3]: do not inhibit
inhibition in RP-HPLC secondary screen [4]: inhibitors
mode of inhibition of MMP-13-mediated hydrolysis of the fTHP [5]: non-competitive

Compound: O=C(CSc1nc2c(c(=O)[nH]1)CCC2)c1ccccc1 [Compound 30]
MMP-13 % Inhibition ([1]; SD <10% (Table 2)): inactive

Compound: O=c1[nH]c(SCc2coc(-c3cccc(Cl)c3)n2)nc2c1CCC2 [Compound 31]
MMP-13 % Inhibition ([1]; SD <10% (Table 2)): inactive

Compound: Cc1oc(-c2cccc(Cl)c2)cc1CSc1nc2c(c(=O)[nH]1)CCC2 [Compound 32]
MMP-13 % Inhibition ([1]; SD <10% (Table 2)): Inactive

Compound: Cc1cccc(CSc2nc(O)c3c(n2)CCCC3)c1 [Compound 34]
MMP-13 % Inhibition ([1]; SD <10% (Table 2)): inactive

The next lines start with the values.

inhibition at 40 µM ([1]; read-out: Inhibition (%) at [inhibitor] = 40 μM, MMP-13): 51%
binding relation in dual inhibition kinetics [2]: non-mutually exclusive binding
inhibition of TACE [3]: do not inhibit
Compound: Oc1nc(SCc2ccc(Cl)cc2)nc2c1CCC2 [Compound 4]

MMP-13 % Inhibition ([1]; SD <10% (Table 1)): inactive
Compound: CCCc1cc(O)nc(SCc2ccc(Cl)cc2)n1 [Compound 9]

MMP-13 % Inhibition ([1]; SD <10% (Table 1)): inactive
Compound: Oc1nc(SCc2ccc(Cl)cc2)nc2ccccc12 [Compound 16]

MMP-13 % Inhibition ([1]; SD <10% (Table 1)): inactive
Compound: Oc1[nH]c(SCc2ccc(Cl)cc2)nc2nncc1-2 [Compound 17]

MMP-13 % Inhibition ([1]; SD <10% (Table 1)): inactive
Compound: CC(=O)Nc1c(O)nc(SCc2ccc(Cl)cc2)nc1O [Compound 19]

inhibition at 40 µM ([1]; read-out: MMP-13 % Inhibition): 68.7%
inhibition of TACE [3]: do not inhibit
inhibition in RP-HPLC secondary screen [4]: inhibitors
mode of inhibition of MMP-13-mediated hydrolysis of the fTHP [5]: non-competitive
fold more potent as MMP-13 inhibitor than lead compound 4 ([5]; relative to compound 4): approximately 5 fold
Compound: Cc1ccc(CSc2nc(O)c3c(n2)CCC3)cc1 [Compound 20, 2-[(4-methylphenyl)methylsulfanyl]-1,5,6,7-tetrahydrocyclopenta[d]pyrimidin-4-one]
